# High-throughput results: PubChem BioAssay, several laboratories
# hERG rescue – hERG rescue from dofetilide block, primary screen, cell-based, CHO-hERG, FluxOR thallium flux, dofetilide IC70; dofetilide IC70 present; activation (rescue from dofetilide block), less the hit threshold, % at 10 µM; 310,000 compounds, 0.51% hits;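 active = activation above the mean of controls blocked by dofetilide plus 5 SD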;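 note: thallium influx through hERG after potassium depolarization seen as dye fluorescence rise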
# Target sequence (Q12809 whole entry, looked up): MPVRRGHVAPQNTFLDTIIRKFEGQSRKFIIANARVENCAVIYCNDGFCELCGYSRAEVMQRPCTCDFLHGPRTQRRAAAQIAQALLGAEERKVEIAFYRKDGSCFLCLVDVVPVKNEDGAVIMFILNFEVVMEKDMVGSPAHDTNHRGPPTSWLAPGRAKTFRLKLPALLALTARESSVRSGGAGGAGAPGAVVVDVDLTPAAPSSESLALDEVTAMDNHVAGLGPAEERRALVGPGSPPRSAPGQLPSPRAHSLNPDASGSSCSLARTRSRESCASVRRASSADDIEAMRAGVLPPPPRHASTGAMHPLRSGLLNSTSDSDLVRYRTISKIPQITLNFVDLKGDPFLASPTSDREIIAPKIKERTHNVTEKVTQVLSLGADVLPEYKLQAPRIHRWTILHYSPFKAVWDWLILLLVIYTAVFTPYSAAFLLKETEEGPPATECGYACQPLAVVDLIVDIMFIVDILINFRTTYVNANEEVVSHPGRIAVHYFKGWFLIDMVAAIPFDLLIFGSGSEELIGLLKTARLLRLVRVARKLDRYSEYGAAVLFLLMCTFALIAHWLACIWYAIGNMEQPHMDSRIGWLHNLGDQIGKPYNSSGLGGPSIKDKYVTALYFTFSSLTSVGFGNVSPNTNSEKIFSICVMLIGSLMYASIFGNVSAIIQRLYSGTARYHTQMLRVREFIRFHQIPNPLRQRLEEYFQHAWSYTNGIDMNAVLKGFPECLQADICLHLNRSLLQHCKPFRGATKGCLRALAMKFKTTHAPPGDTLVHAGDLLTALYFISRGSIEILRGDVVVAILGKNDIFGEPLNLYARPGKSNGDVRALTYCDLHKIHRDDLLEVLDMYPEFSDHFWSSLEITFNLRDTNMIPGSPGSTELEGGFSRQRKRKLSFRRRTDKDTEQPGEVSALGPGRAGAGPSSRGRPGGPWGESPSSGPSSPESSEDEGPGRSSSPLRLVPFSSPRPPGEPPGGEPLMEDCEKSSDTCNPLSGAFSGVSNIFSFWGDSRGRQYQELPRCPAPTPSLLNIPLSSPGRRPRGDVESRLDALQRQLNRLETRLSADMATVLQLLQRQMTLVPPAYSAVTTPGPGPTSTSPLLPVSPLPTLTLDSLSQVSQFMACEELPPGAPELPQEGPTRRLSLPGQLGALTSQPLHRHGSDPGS
# Cl transport mod – KCC2 cotransporter modulators, thallium flux, primary screen, cell-based, HEK293 KCC2, FluoZin-2 fluorescence, MLSMR; Solute carrier family 12 member 5 (Homo sapiens), Q9H2X9; KCC2 cells, thallium flux FluoZin-2 fluorescence; AID 1456, 2008; 190,000 compounds, 2.2% hits; B-score of Tl+ flux slope (higher = more flux/activation; lower = inhibition) at 10 µM;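 active = thallium flux slope and its plate-corrected score both differing from the plate sample mean at a set confidence after two filtering rounds, in either direction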;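 note: slope of fluorescence scaled to starting intensity during 10 to 20 s after thallium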
# KCNQ1 block – inhibitors of human KCNQ1 channel, primary screen, cell-based, thallium flux, high-throughput. Potassium voltage-gated channel subfamily KQT member 1 (Homo sapiens), P51787. B-score at 10 µM. 310,000 compounds, 1.3% hits. CHO-K1 KCNQ1, FluxOR thallium flux fluorescence; stronger effect = higher value;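 active = compounds whose thallium flux B-score, printed positive for inhibition, exceeds three library SD while starting fluorescence stays within three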;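 note: channel opened by potassium depolarization with thallium stimulus after 20 min compound exposure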
# KCNK3 block – human KCNK3 channel inhibitors, primary screen, CHO cells, FluxOR thallium flux, B-score; B-score at 10 µM; 340,000 compounds, 0.84% hits; AID 602410, 2012; FluxOR fluorescence; stronger effect = lower value; Potassium channel subfamily K member 3 (Homo sapiens), O14649;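 active = B-score under library mean minus 4 SD, starting fluorescence ratio at most library mean plus 5 SD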;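 note: more negative B-score means stronger inhibition of thallium flux through KCNK3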
# KCNQ1 act – potentiators or activators of KCNQ1 channel, primary screen, cell-based, thallium flux, high-throughput. Potassium voltage-gated channel subfamily KQT member 1 (Homo sapiens), P51787. CHO-K1 KCNQ1, thallium flux FluxOR fluorescence; stronger effect = higher value. B-score at 10 µM. 310,000 compounds, 0.35% hits. AID 2648, 2010;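 active = fluorescence ratio B-score, a plate-corrected score, at least three library SD, with initial intensity B-score within 5 SD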
#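 Assay system: CHO-K1 cells stably expressing KCNQ1. Medium: assay buffer for compound exposure, DMSO matched across wells. Timing: 37 °C overnight plating, 90-min dark dye load, 20-min compound pretreatment. Signal: kinetic FluxOR fluorescence, 10 s baseline plus 110 s post-stimulus.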
# KCNK9 block – KCNK9 potassium channel inhibitors, primary screen, HEK293 cells, thallium flux. AID 488922, 2010. Potassium channel subfamily K member 9 (Homo sapiens), Q9NPC2. FluxOR thallium flux fluorescence; stronger effect = lower value. B-score at 10 µM. 310,000 compounds, 1.2% hits;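 active = ratio B-score over 3 SD below the library mean, with starting fluorescence within 5 SD of its mean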;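 note: negative B-score means less thallium flux so channel inhibition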
# Numbers without * were called inactive; i = inactive; / = no result shown. Rows were chosen to be rich in hits. Some 4.1% of all compounds tested hit in one or more screens of this group.
SMILES,hERG rescue,Cl transport mod,KCNQ1 block,KCNK3 block,KCNQ1 act,KCNK9 block
O=c1c(-c2ccccc2)c[nH]n1-c1cccc([N+](=O)[O-])c1,-11.8,-0.414,7*,i,i,i
COc1ccccc1C(=O)NNC(=O)C(=O)Nc1ccc(C)cc1,47.0*,/,i,i,i,i
Cc1ccc(Cn2cc(/C=C/C(=O)O)c(-c3ccccc3)n2)cc1,-4.3,-2.9,i,i,i,i
COC(=O)C1CCN(C(=O)C2CC(=O)N(c3ccc(C)c(Cl)c3)C2)CC1 (centres undefined),/,/,/,i,/,/
O=C(N/N=C\c1ccc(Cl)cc1)c1sccc1-n1cccc1,-12.5,-0.0649,i,i,i,i
CCOC(=O)C(=CNc1cccnc1Oc1ccc(C)c2c1CCC2)C(=O)OCC,-7.8,-2.3,i,i,i,-7.16*
CN(C)c1cccc(C(=O)NNC(=O)C23CC4CC(CC(C4)C2)C3)c1,/,/,/,i,/,/
CCCSc1nc(N)nc(-c2cccs2)c1C#N,-11.5,-0.276,i,i,i,-6.92*
CCCCc1nc2cc(C(=O)N3CCCC(OCCC)C3)ccc2o1 (centres undefined),-4.7,/,i,i,i,i
O=C(NC(=S)NCc1ccccc1)c1cccnc1,-7.9,1.71,i,i,i,i
COc1ccc(CNCCc2ccc(Cl)cc2)cc1OCc1ccccc1,-41.4,0.563,10*,-9.5*,i,i
O=C1C(Cl)=C(N2CCCCC2)C(=O)C(Cl)=C1c1cnc(N2CCCCC2)s1,-3.3,0.227,7*,i,i,i
CC(C)(C)OC(=O)NCCCC[C@H](NC(=O)c1nc[nH]c1C(=O)N[C@@H](CCCCNC(=O)OC(C)(C)C)C(=O)OC(C)(C)C)C(=O)OC(C)(C)C,-9.7,-1.44,i,i,i,-7*
CCN1C(=O)[C@H]2[C@@H](c3ccc(C)cc3)N3C(=O)N(c4ccc(C)cc4)C(=O)[C@@]3(CC)[C@H]2C1=O,-7.7,/,i,i,i,i
COc1cc(C=C(c2nc3ccccc3s2)c2nc3ccccc3s2)ccc1O,-14.4,-1.68,6*,i,i,i
O=C(NC1CCN(Cc2ccccc2)CC1)C1CCN(S(=O)(=O)c2cccc3nsnc23)CC1,-6.0,0.3,i,i,i,i
CCN(CC)CCCNC(=O)c1cn(-c2cccc(OC)c2)c(=O)c2ccccc12,5.0*,/,i,i,i,i
CC12CCC(C(=O)N(CC(O)CN3CCN(Cc4ccccc4)CC3)C1=O)C2(C)C (centres undefined),-6.8,-1.09,i,i,i,i
CCOC(=O)C1C(=O)C=C(c2ccc([N+](=O)[O-])cc2)CC1c1ccccc1 (centres undefined),-16.5,-0.438,6*,i,i,i
Oc1[nH]c2ccccc2c1N=NC(=S)NCCc1ccccc1,1.8,19.7*,i,i,i,i
CCOC(=O)c1c(C)[nH]c(C(=O)OCc2csc(CC(=O)Nc3ccccc3C)n2)c1C,-15.4,/,i,i,i,i
COCCNC(=O)/C(C#N)=C/c1cc(Br)c(O)c(OC)c1,-13.5,-0.00628,i,i,i,i
CCOC(=O)C1=NN(c2ccccc2)C2=NC(C)=C(C(=O)OC)C(c3cccs3)N12 (centres undefined),-9.6,0.177,i,i,i,i
COc1ccc(-c2ccc3c(c2)C2CC3CCN2C(=O)C(C)(C)C)cc1 (centres undefined),/,/,/,i,/,/
O=C(NCc1cccnc1)c1nc(-c2ccccc2)n(-c2ccccc2)n1,-13.1,/,i,i,i,i
SMILES,hERG rescue,Cl transport mod,KCNQ1 block,KCNK3 block,KCNQ1 act,KCNK9 block
Cn1c2ccc(F)cc2c2nnc(SCC(=O)Nc3cccc(O)c3)nc21,5.2*,/,i,i,i,i
O=C1OC(c2ccc3c(c2)OCO3)N(C(=O)c2ccc(Cl)c(Cl)c2)c2ccccc21 (centres undefined),-7.5,-0.129,i,i,i,-7.52*
COc1ccc(C(=O)Nn2c(SCC(=O)c3ccc(Cl)cc3)nc3ccccc3c2=O)cc1,-12.7,0.394,i,i,i,-7.05*
Cc1ccccc1C(=O)NNC(=O)C(=O)Nc1cccc(Cl)c1C,12.9*,45.5*,i,i,47*,i
COc1cc(C(=S)N2CCOCC2)ccc1OC(=O)c1ccc([N+](=O)[O-])cc1[N+](=O)[O-],5.9*,/,i,i,i,i
COc1ccc2ccccc2c1C1CC(=O)N2CN(C)CSC2=C1C#N (centres undefined),-17.4,0.525,6*,i,i,i
COc1cccc(CN(C)C(=O)c2cc(-c3ccc(F)cc3)nc3ccccc23)c1,-33.1,/,11*,-8.93*,i,i
COc1ccc(C(=O)CC(Nc2ccc([N+](=O)[O-])cc2)c2ccc(OC)cc2)cc1 (centres undefined),-12.2,-0.696,9*,i,i,i
O=C(O)CCNc1cc(N2CCN(C(=O)c3ccco3)CC2)c2noc3c2c1C(=O)c1ccccc1-3,-18.3,/,i,i,i,i
Cc1cccc(CN2CCN(c3ccccn3)CC2)c1,-3.5,-0.381,i,i,i,i
CCCC(=O)Nc1ccc(Cl)c(-c2nc3ncccc3o2)c1,-8.5,/,i,i,i,-7.98*
COc1ccccc1C1CC(c2ccco2)=NN1c1ccccc1 (centres undefined),-5.8,0.453,i,i,i,-7.64*
N=C1/C(=C/c2ccc(-c3cccc(C(=O)O)c3)o2)C(=O)N=C2SC=C(c3ccccc3)N12,-29.4,-4.53,7*,i,i,i
Fc1cccc(/C=N/Nc2ccc3ccccc3n2)c1,10.1*,-1.82,i,i,58*,i
CCc1nnc(NC(=O)c2nc(Cl)ccc2Cl)s1,-9.3,/,i,i,i,i
CCN(CC)c1ccc(/C=N/N2CCN(Cc3ccccc3Cl)CC2)c(O)c1,-6.7,0.45,i,i,i,i
CCCCn1c(=O)nc2n(-c3ccccc3C)c3ccccc3cc-2c1=O,-11.8,-0.559,i,i,11*,i
CCCCOc1ccc(CSCCNC(=S)Nc2ccccc2)cc1,2.2,-0.54,i,i,i,i
